The subject of data set [1] is SARS-CoV-2. In words: microbe, parasite or virus in culture. The data set is classed as cell-based, SARS CoV-2 (USA_WA1/2020). Conditions: Severe acute respiratory syndrome coronavirus 2, Vero C1008, 72 h, read-out: CPE EC50, Vero E6, 72 h; table: mean ± confidence interval.
Data set [2] has as its system LC3B. In words: LC3B immunostaining autophagy assay, average of four cell lines. The data set is classed as cell-based. The settings on record: for EC50: 16 h, read-out: autophagy EC50.
Another data set is described as follows: in vitro. Conditions: human.
Data set [3] relates to SARS-CoV-2 spike pseudotyped particle (PP). In words: microbe, parasite or virus in culture. Format: cell-based. The settings on record: Severe acute respiratory syndrome coronavirus 2, HEK-293T, 48 h, read-out: PP EC50.
The conditions of data set [4]: cited from earlier work; for T1/2: 85 (chloroquine).
In data set [5] the test system is SARS-CoV-2. The settings on record: similar CPE assay with SARS-CoV-2 in Vero E6 cells; cited from earlier work.
Data set [6] deals with Vero E6 cells. Conditions: for cell toxicity in the CPE counter assay: Vero E6, up to 30.0 μM; for CC50: read-out: CPE CC50, uninfected Vero E6, 72 h; for cytotoxicity (reduction of cell viability): at 30.0 μM.
For data set [7], the system named is LC3B. In words: LC3B immunostaining autophagy assay in Vero E6 cells. The data set is classed as cell-based, monkey. Conditions: Vero E6, about 16 h; for LC3B spot accumulation: 50 to 0.02 μM. Summed up:
(§1)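 Cells were seeded overnight to 60% confluence and dosed at 8 points, 1:3 from 50 μM to 0.02 μM. They were fixed in ice-cold methanol for 10 min at −30 °C, blocked, and stained with rabbit anti-LC3B for 2 h at RT, AlexaFluor-647 anti-rabbit for 1 h, and Hoechst. Six fields per well were imaged. Spot count was normalized to DMSO (0%) and a reference (100%). Points with viability below 20% were excluded.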

In data set [8] the test system is Vero E6 cells. In words: Cell. The data set is classed as cell-based, monkey.
For data set [9] the following is noted: cited from earlier work.
For data set [10], the system named is SARS-CoV-2. Conditions: Vero E6, OpenData Portal screening data, Figure S14; cited from earlier work.
The test system of data set [11] is Vero E6 cells. Conditions: Vero E6, OpenData Portal screening data, Figure S14; cited from earlier work.
Data set [12] deals with human bronchial epithelial cells. The settings on record: LDH release, 24 and 96 h. In general terms: LDH in the medium is a marker of cell lysis.
Data set [13] concerns SARS-CoV-2. The data set is classed as cell-based. The settings on record: EpiAirway, positive control.
For a further data set, the system named is acidic organelles. Description: LysoTracker Deep Red staining in Vero E6 cells. The data set is classed as cell-based, monkey.
Data set [14] deals with Vero E6 cells. The settings on record: drug-repurposing screen in Vero E6 cells; cited from earlier work.
Data set [15] has as its system LC3B. In words: LC3B immunostaining autophagy assay in Huh-7.5 cells. The data set is classed as cell-based, human. In outline: as §1

What is called EC50 is the concentration that produces a half-maximal response.

Where two headings read alike, the source gives them in different places.

In the case of `CCN(CC)CCCC(C)Nc1ccnc2cc(Cl)ccc12` (centres unmarked) [chloroquine], the 50% effective concentration (EC50) is 2.01 µM in the data set with SARS-CoV-2 [1], 3.29 ± 1.86 µM in the data set with LC3B [2], 1.37 ± 0.1 µM in data set [3] and 42 µM with SARS-CoV-2 [5]. In addition, the results for the CC50 in the data set “in vitro” and with Vero E6 cells [6] were 12 ± 0.51 µM and greater than 30 µM, respectively. Also, the T1/2 in data set [4] (86 (hydroxychloroquine)) is 30 to 60 days. Also, the plasma bound in data set [4] is listed as 50–70%. Besides, the “cell toxicity in the CPE counter assay” value in the data set on Vero E6 cells [6] was “no associated cell toxicity”.
With `CCN(CC)CCNc1ccc(CO)c2sc3ccccc3c(=O)c12` [hycanthone], the EC50 in the data set with SARS-CoV-2 [1] came to 5.79 ± 0.26 µM; in the data set on LC3B [2] it was 7.35 ± 4.7 µM; in data set [3], 1.88 ± 0.08 µM. Besides, the CC50 in the data set “in vitro” stood at 11.7 ± 0.49 µM. Besides, the “LC3B spot accumulation” value in the data set on LC3B [7] was “maximal spot counts”. The cells killed entry with Vero E6 cells [8] (Vero E6, at 50 μM) was “approximately 60%”. Also, in [9] (monkey), the “absorption” value is given as “well-absorbed in monkey”. Further, the T1/2 in [9] (species not given, human data lacking) was 0.12 to 0.21 days. Also, the “cytotoxicity (reduction of cell viability)” value in the data set with Vero E6 cells [6] (Vero E6) was roughly 100%.
Regarding `CO/C1=C\C(C)=C\[C@@H](C)[C@@H](O)[C@@H](C)C/C(C)=C/C=C/[C@H](OC)[C@@H]([C@@H](C)[C@@H](O)[C@H](C)[C@@]2(O)C[C@@H](O)[C@H](C)[C@@H](C(C)C)O2)OC1=O` [Bafilomycin A1], the “SARS-CoV-2 CPE inhibition” value with SARS-CoV-2 [10] is on record as “able to block SARS-CoV-2 CPE at nontoxic nanomolar concentrations”. Besides, the “cytotoxicity” value in the data set with Vero E6 cells [11] is listed as “highly cytotoxic”.
For `CC(C)(O)CNc1ncc(-c2ccnc(Nc3ccnc(Cl)c3)n2)c(CC2CC2)n1` [VPS34-IN-1], the “SARS-CoV-2 CPE inhibition” value in the data set with SARS-CoV-2 [10] is “potently inhibited the SARS-CoV-2 CPE at concentrations that were not cytotoxic”. Further, the “cytotoxicity” value in the data set on Vero E6 cells [11] is listed as “cytotoxicity was observed at higher concentrations”.
`CCC(CC)COC(=O)[C@H](C)N[P@](=O)(OC[C@H]1O[C@@](C#N)(c2ccc3c(N)ncnn23)[C@H](O)[C@@H]1O)Oc1ccccc1` [remdesivir]: the 50% effective concentration (EC50) in the data set on SARS-CoV-2 [1] was 7.04 µM. Further, in [12], the “cytotoxicity in EpiAirway” value is “without any cytotoxicity”. In the data set with Vero E6 cells [6], the “cell toxicity in the CPE counter assay” value is recorded as “no apparent cytotoxicity”. For the same compound, in the data set on SARS-CoV-2 [13], the “reduction of viral titers” value is listed as “highly effective in reducing viral titers”.
As to `CCN(CCO)CCCC(C)Nc1ccnc2cc(Cl)ccc12` (centres unmarked) [hydroxychloroquine], the half-maximal effective concentration (EC50) was 4.47 µM with SARS-CoV-2 [1], 6.55 ± 6.67 µM in the data set on LC3B [2], 2.19 ± 0.07 µM in [3] and 9.21 µM in the data set with SARS-CoV-2 [5]. Further, the values for the CC50 in “in vitro” and in the data set on Vero E6 cells [6] were 16.7 ± 20.3 µM and greater than 30 µM, respectively. In [4] (86 (hydroxychloroquine)), the T1/2 was roughly 40 days. The “absorption” value in [4] (ref 82 (clomipramine), 86 (hydroxychloroquine)) is “rapid and complete absorption”. The “cell toxicity in the CPE counter assay” value with Vero E6 cells [6] was “no associated cell toxicity”.
As to `OC(c1cc(C(F)(F)F)nc2c(C(F)(F)F)cccc12)C1CCCCN1` (centres unmarked) [mefloquine], the EC50 is 3.85 ± 0.24 µM with SARS-CoV-2 [1]; 8.84 ± 0.64 µM in [3]; 7.3 µM in the data set on LC3B [15] (Homo sapiens, Huh7.5, read-out: autophagy EC50); 7.11 µM in the data set with SARS-CoV-2 [5]. For the same compound, the CC50 in the data set “in vitro” is 5.4 ± 0.01 µM; in the data set with Vero E6 cells [14] it was greater than 18.5 µM. Besides, the “LysoTracker staining” value in the data set on acidic organelles is recorded as “dramatic elevations in LysoTracker relative spot intensity”. In addition, in the data set with LC3B [7], the “LC3B spot accumulation” value is listed as “ineffective at inducing LC3B spot accumulation”. Also, in the data set with Vero E6 cells [8] (Vero E6, at 50 μM), the “cytotoxicity on the basis of nuclei counts” value was “completely toxic”. Besides, the “toxicity in the LysoTracker assay” value with Vero E6 cells [8] (Vero E6, highest concentration (50 μM)) is “toxic at the highest concentration”. Besides, the “LC3B spot counts” value with LC3B [15] (Huh-7.5) is on record as “increased LC3B spot counts even at low concentrations”. For the same compound, in the data set on Vero E6 cells [6] (at 15.0 to 30.0 μM, Vero E6), the cytotoxicity was 100%.
Regarding `CN(C)CCCN1c2ccccc2CCc2ccc(Cl)cc21` [clomipramine], the “LC3B increase across the cell lines” value in the data set with LC3B [2] (Vero E6, HeLa, HEK293T, Huh-7.5) is listed as “effective in increasing LC3B in all cell lines except for Vero E6”. Moreover, the CC50 in “in vitro” is 18.6 ± 0.29 µM; in the data set with Vero E6 cells [14], greater than 30 µM; with Vero E6 cells [6], greater than 30 µM. Also, the “LysoTracker staining” value with acidic organelles is on record as “dramatic elevations in LysoTracker relative spot intensity”. In addition, the “increase of LC3B spot count” value with LC3B [7] (normalized to DMSO (0%) and CQ (100%)) was 40%. Also, the “cytotoxicity on the basis of nuclei counts” value with Vero E6 cells [8] (Vero E6, at 50 μM) is on record as “not cytotoxic”. For the same compound, the “Vd” value in data set [4] is on record as “high Vd”. For the same compound, in the data set with Vero E6 cells [6] (Vero E6), the “cytotoxicity (reduction of cell viability)” value is given as “less than 20%”.

Source of the values: article PMC7771250 (ACS Infectious Diseases, 2020).
